MC4R barr agon: human MC4R agonism via beta-arrestin. hit rate 0.98% among 360,000. U2OS MC4R beta-arrestin complementation, luminescence; percent of melanotan II response, DMSO zero. AID 540308. P32245. activation, % at 8.9 µM;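 active = activation above a per-plate cutoff, the mean activation of sample wells on that plate plus 3 SD, cut at about 8% in these data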
Target sequence (P32245 whole entry, looked up): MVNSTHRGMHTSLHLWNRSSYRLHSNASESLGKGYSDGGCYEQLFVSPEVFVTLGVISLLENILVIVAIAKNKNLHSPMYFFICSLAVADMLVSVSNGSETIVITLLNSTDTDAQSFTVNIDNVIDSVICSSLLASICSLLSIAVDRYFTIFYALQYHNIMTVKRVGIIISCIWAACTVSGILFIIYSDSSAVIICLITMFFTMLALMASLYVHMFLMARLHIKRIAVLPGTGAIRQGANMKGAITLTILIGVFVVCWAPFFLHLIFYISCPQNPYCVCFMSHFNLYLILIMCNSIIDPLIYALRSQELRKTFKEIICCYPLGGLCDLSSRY
SMARCA2 act: SMARCA2 function activation, primary screen | AID 652017 | hit rate 1% among 370,000 | activation, % at 9.1 µM | MG213 cells, MMTV-luciferase reporter, dexamethasone, overnight; in the data active = activation above about 7.8%
ATG4B inh: ATG4B (human) cysteine protease inhibition; Q9Y4P1; ATG4B cleavage of LC3-PLA2, NBD-HPC fluorescence, 1 h; inhibition, % at 8.33 µM; hit rate 0.51% among 340,000; in the data active = inhibition above about 40%
MPTP inh: permeability transition pore inhibition; isolated mouse mitochondria, Ca2+ swelling absorbance, 30 min; inhibition, % at 10 µM; hit rate 1.4% among 360,000;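 active = inhibition of 50% or more, scaled per plate between neutral and stimulator controls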
MC4R antag cAMP: human MC4R antagonism in cAMP assay | AID 540295 | MC4R-expressing cells, MTII-stimulated cAMP, LANCE TR-FRET | inhibition, % at 6.5 µM | hit rate 0.48% among 360,000;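 active = inhibition above its plate's cutoff, the mean of tested wells on that plate plus 3 SD, cut at about 29% in these data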
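System: U2OS cells stably expressing human melanocortin 4 receptor (MC4R). Reagent: Melanotan II challenge after compound preincubation. Doses: 6.5 µM. Times: 30-min compound, 1-h challenge, 1-h detection, room temperature. Measured by: TR-FRET with Eu-cAMP and labeled anti-cAMP, 671 nm. Replicates: singlicate.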
MPTP counter: membrane potential counter-screen of mitochondrial pore inhibitors; AID 624504; inhibition, % at 10 µM; shares compounds with MPTP inh; isolated mitochondria, Rhodamine 123 fluorescence; hit rate 78% among 5,000; in the data active = inhibition above about 22%
MPTP swell DR: MPTP inhibition, dose response swelling confirmation. shares compounds with MPTP inh. isolated mitochondria swelling, absorbance. IC50, µM. hit rate 58% among 780; in the data active = IC50 below about 20 µM
MPTP cs DR: MPTP inhibitor counter-screen activity, dose response; shares compounds with MPTP inh; isolated mitochondria counterscreen, fluorescence read-out; IC50, µM; hit rate 49% among 780; AID 651564; in the data active = IC50 below about 80 µM
Large screens that a line does not name were inactive (follow-up assays come after a bar, where shown). Rows were chosen to be rich in hits. Some 4.1% of all compounds tested hit in one or more screens of this group.

Cc1cccnc1CN1CCN(C(=O)c2cc(COc3ccc4ncccc4c3)on2)CC1	MPTP inh 104 | MPTP counter 102
CCCN(C(=O)COC(=O)c1[nH]c(C)c(C(=O)OC)c1C)c1c(N)n(Cc2ccccc2)c(=O)[nH]c1=O	MPTP inh 60 | MPTP counter inactive | MPTP swell DR inactive | MPTP cs DR inactive
COc1ccc(OCc2nnc(NC(=O)Nc3ccc(F)cc3)s2)cc1	MPTP inh 74 | MPTP counter 82
C[C@H]1CN(S(=O)(=O)C(C)(C)C)[C@H](CCO)/C1=C\CCO	none (no result: MC4R barr agon, ATG4B inh, MPTP inh, MC4R antag cAMP)
CS(=O)(=O)N(CC(=O)Nc1cccc([N+](=O)[O-])c1)c1ccccc1	none
Cc1ccc(NC(=S)NNC(=O)CSc2nnc(SCc3cccc4ccccc34)s2)cc1	none (no result: MC4R barr agon, ATG4B inh, MPTP inh, MC4R antag cAMP)
Cn1ncc2c(N3CCN(c4ccc(Cl)c(Cl)c4)CC3)ncnc21	MPTP inh 88 | MPTP counter 99
NC(=O)CCN1CCN(CCOC2Cc3cc(Cl)ccc3Sc3ccccc32)CC1 (centres undefined)	MPTP inh 62 | MPTP counter inactive | MPTP swell DR inactive | MPTP cs DR inactive
N#C/C(=C(/O)c1ccccc1F)c1nc2cc(C(F)(F)F)ccc2s1	MPTP inh 96 | MPTP counter 92
Cc1cccc(Nc2nnc(SCc3cn4ccsc4n3)s2)c1	MPTP inh 76 | MPTP counter inactive | MPTP swell DR inactive | MPTP cs DR inactive
CC(C)(C)OC(=O)NCc1cc(F)ccc1/C=C/S(=O)(=O)NCc1ccccc1	none (no result: MC4R barr agon, ATG4B inh, MPTP inh, MC4R antag cAMP)
O=C(Nc1ccncc1)Nc1ccc(Cl)cc1	MPTP inh 55 | MPTP counter 98
O=C(C(=O)N1CCC(CNC(=O)c2cccs2)CC1)c1cc2ccccc2o1	none (no result: MC4R barr agon, ATG4B inh, MPTP inh, MC4R antag cAMP)
COCC1CCCN(C(=O)c2cc(COc3ccc4ncccc4c3)on2)C1 (centres undefined)	MPTP inh 95 | MPTP counter 97
CC(=O)Nc1cc(C(=O)N2CCc3ccccc3C2)ccc1Sc1ccc(F)cc1	none
COCc1[nH]nc2c1C(c1cccc(C(F)(F)F)c1)N(c1ccc(OC)cc1)C2=O (centres undefined)	none (no result: MC4R barr agon, ATG4B inh, MPTP inh, MC4R antag cAMP)
CCOc1ccc(S(=O)(=O)N(C)c2ccc(OCC(=O)Nc3nc4ccccc4s3)cc2)cc1	MPTP inh 96 | MPTP counter 80
CN(C)CCNS(=O)(=O)c1ccc(N2CCc3ccccc32)c([N+](=O)[O-])c1	MPTP inh 88 | MPTP counter inactive | MPTP swell DR 12 | MPTP cs DR 49
CN(C)c1ccc(/C=C/c2ccc3c4ccccc4ccc3[n+]2-c2ccccc2)cc1	MPTP inh 154 | MPTP counter 77
CCc1ccc(-c2cc3c(=O)n(CC(=O)NCCCN4CCN(C)CC4)ncn3n2)cc1	none
O=C(Nc1ccccc1C(=O)Nc1ccccn1)c1ccc([N+](=O)[O-])cc1	none
N=C1/C(=C\c2coc3ccccc3c2=O)C(=O)N=C2SC(c3ccncc3)=NN12	MPTP inh 94 | MPTP counter 64
CCCc1c(NC(=O)Nc2ccc(Cl)cc2Cl)cnn1-c1ccccc1	MC4R barr agon 9.2, MPTP inh 83 | MPTP counter 76
COc1ccc(CCNC(=O)CSc2nc(-c3ccco3)cc(C(F)(F)F)n2)cc1OC	none
COc1ccc2cc(/C=C3\SC(=S)NC3=O)c(N3CCOCC3)nc2c1	MPTP inh 80 | MPTP counter 72
O=C1NC(c2cc(Cl)cc([N+](=O)[O-])c2O)Nc2ccccc21 (centres undefined)	MPTP inh 88 | MPTP counter inactive | MPTP swell DR inactive | MPTP cs DR 11
CN1CCN(/N=C/c2ccc(Cl)c(Cl)c2)CC1	MPTP inh 90 | MPTP counter inactive
O=C(Nc1ccncc1)Nc1ccncc1	none
O=C(Nc1cc(Sc2ccccn2)cc([N+](=O)[O-])c1)c1cccc(Cl)c1	MPTP inh 95 | MPTP counter 76
C=CC[n+]1ccc(/C=C2\C=Cc3cc(C)ccc3N2CC)c2ccccc21	MPTP inh 102 (no result: SMARCA2 act) | MPTP counter 76
COc1ccc(CN(C(=O)/C=C/C(=O)c2ccc(OC)cc2O)C(C(=O)NC2CCCCC2)c2ccncc2)cc1 (centres undefined)	none
Nc1ncnc2c1ncn2[C@@H]1O[C@H](C(=O)N[C@@H](CCc2ccccc2)C(=O)N2CCN(CC(=O)N3CCCC3)CC2)[C@@H](O)[C@H]1O	none (no result: MC4R barr agon, ATG4B inh, MPTP inh, MC4R antag cAMP)
CC(=O)Cc1nsc(NC(=O)c2ccc(-c3ccc(Cl)cc3Cl)o2)n1	MPTP inh 54 | MPTP counter 38
COC(=O)C1=C(C)N(Cc2ccccc2C(F)(F)F)C(=NCc2ccc3c(c2)OCO3)NC1c1ccccc1C(F)(F)F (centres undefined)	none (no result: MC4R barr agon, ATG4B inh, MPTP inh, MC4R antag cAMP)
Cc1ccc(NC(=O)C2CCCN(c3nnc(-n4cccc4)s3)C2)cc1C (centres undefined)	none (no result: MC4R barr agon, ATG4B inh, MPTP inh, MC4R antag cAMP)
Cc1ccc(OCc2cc(C(=O)N3CCC(Oc4cccnc4)CC3)no2)cc1C	MPTP inh 91 | MPTP counter 89
CCCCCCCCN1CN2Cc3ccccc3C2CS1(=O)=O (centres undefined)	none (no result: MC4R barr agon, ATG4B inh, MPTP inh, MC4R antag cAMP)
NC(=NCCc1ccc(Cl)cc1)NS(=O)(=O)c1ccccc1	none
c1ccc(CC2CCN(C3=Nc4cccc5cccc3c45)CC2)cc1	MPTP inh 51 (no result: SMARCA2 act) | MPTP counter 29
C=CCN(CC#CC(=C)C)CC1CC1	none (no result: MC4R barr agon, ATG4B inh, MPTP inh, MC4R antag cAMP)
CC(C)n1ncc2c(C(=O)Nc3cccc(C#N)c3)cc(C3CC3)nc21	MPTP inh 73 | MPTP counter 85
CC(Oc1ccc(Cl)cc1Cl)C(=O)Nc1ccncc1 (centres undefined)	MPTP inh 77 | MPTP counter 74
C#Cc1ccc([C@@H]2C=C(C(=O)NCc3ccccc3)O[C@H](OCC)[C@H]2CCCO)cc1	none
O=C(NCc1cccc(C(F)(F)F)c1)c1cccc(S(=O)(=O)NCc2ccccc2)c1	MPTP inh 60 | MPTP counter 71
Cc1ccc(-c2cc3c(N=O)c4ccccc4c-3n[nH]2)cc1	none
O=C(Nc1cc(Sc2ccccn2)cc([N+](=O)[O-])c1)c1ccc(Cl)cc1	MPTP inh 53 | MPTP counter 72
Cc1ccc(C(=O)NNC(=S)NC(=O)c2ccc(Cl)cc2)cc1	MPTP inh 91 | MPTP counter inactive
OCCNC(=S)Nc1ccc(Cl)c(Cl)c1	none
COc1ccc2c(c1)C1(Nc3ccccc3-c3nc4ccccc4n31)C(=O)N2 (centres undefined)	none
CSC1=NSC2=NC(=O)/C(=C\c3coc4ccccc4c3=O)C(=N)N12	MPTP inh 95 | MPTP counter 90
Cc1onc(-c2ccccc2)c1C(=O)NNC(=S)NC(=O)c1ccc(Br)cc1	MPTP inh 68 | MPTP counter 29
COc1cccc(C(=O)Nc2ccc(Cl)c(C(F)(F)F)c2)c1	MPTP inh 99 | MPTP counter 89
CC1(C)CC(=O)C(=Cc2cn(CCC#N)nc2-c2ccc(F)cc2)C(=O)C1	MPTP inh 63 | MPTP counter 41
Cc1ccc2c(c1)NC(=O)CC(c1ccccc1)=N2	none

Source: PubChem BioAssay (several laboratories)
